From ChEMBL document CHEMBL1212751, “Pharmacokinetics of artemether-lumefantrine and artesunate-amodiaquine in children in Kampala, Uganda” (Antimicrob Agents Chemother, 2010)

Experiments:
Homo sapiens [1] = assay: Cmax in Ugandan children patient with uncomplicated malaria assessed as dihydroartemisinin level at 4 mg/kg, perorally […] for 3 days co-administered with amodiaquine at 10 mg/kg, perorally qd on first 2 days and then 5 mg/kg, perorally on third day; type: ADME, organism-based; design: dose 4 mg/kg, route oral; conditions: in vivo, po
In short: (§1)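 Ugandan children aged 5–13 y with uncomplicated malaria (n = 21) were dosed once daily for 3 days, with food and fat. Venous plasma was sampled before the last dose and 2, 4, 8, 24 and 120 h after it, cold-centrifuged and stored at −80°C. AS and DHA were measured by solid-phase extraction LC-MS/MS (positive ion mode). AUC0-∞ used the linear up-log down trapezoidal rule; Cmax was observed.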

[2] = Cmax in Ugandan children patient with uncomplicated malaria at 4 mg/kg, perorally […] for 3 days co-administered with amodiaquine at 10 mg/kg, perorally qd on first 2 days and then 5 mg/kg, perorally on third day; type: ADME, organism-based; design: dose 4 mg/kg, route oral; conditions: human, in vivo, po; in short: as §1
Homo sapiens [3] = assay: AUC (0-infinity) in Ugandan children patient with uncomplicated malaria assessed as dihydroartemisinin level at 4 mg/kg, perorally […] co-administered with amodiaquine at 10 mg/kg, perorally qd on first 2 days and then 5 mg/kg, perorally on third day; type: ADME, organism-based, Plasma; design: dose 4 mg/kg, time infinity, route oral; conditions: in vivo, po; in short: as §1
Homo sapiens [4] = assay: Half life in Ugandan children patient with uncomplicated malaria assessed as dihydroartemisinin level at 4 mg/kg, perorally bid for 3 days co-administered with amodiaquine at 10 mg/kg, perorally qd on first 2 days and then 5 mg/kg, perorally on third day; type: ADME, organism-based; conditions: in vivo, po
In short: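 Ugandan children aged 5–13 y (n = 21) were dosed with food and fat. Venous blood (3 ml) was drawn before the last dose and at 2, 4, 8, 24 and 120 h after it. Samples were iced, cold-centrifuged within 30 min, and the plasma was stored at −80°C. DHA was assayed by SPE LC-MS/MS in positive ion mode. λz came from terminal regression, usually the last three points. Values are geometric means (90% CIs).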

[5] = AUC (0-infinity) in Ugandan children patient with uncomplicated malaria at 4 mg/kg, perorally […] for 3 days co-administered with amodiaquine at 10 mg/kg, perorally qd on first 2 days and then 5 mg/kg, perorally on third day; type: ADME, organism-based; design: dose 4 mg/kg, route oral, time infinity; conditions: human, plasma, po; in short: as §1
Homo sapiens [6] = assay: AUC (0-infinity) in Ugandan children patient with uncomplicated malaria assessed as desethylamodiaquine level at 10 mg/kg, perorally qd on first 2 days and then 5 mg/kg, perorally on third day co-administered with artesunate at 4 mg/kg, perorally bid for 3 days; type: ADME, organism-based, Plasma; design: dose 10 mg/kg, time infinity, route oral; conditions: in vivo, po
In short: (§2)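 Oral AQ-AS was given for 3 days with food and fat to Ugandan children aged 5–13 y (n = 21). Venous blood was drawn pre-last dose and at 2, 4, 8, 24 and 120 h after it. For AQ-DEAQ, plasma was cold-centrifuged at 3,000 × g for 15 min and stored at −80°C. AUC0-∞ used trapezoids plus Clast/λz, with λz usually from the last three points.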

Homo sapiens [7] = assay: Cmax in Ugandan children patient with uncomplicated malaria assessed as desethylamodiaquine level at 10 mg/kg, perorally qd on first 2 days and then 5 mg/kg, perorally on third day co-administered with artesunate at 4 mg/kg, perorally bid for 3 days; type: ADME, organism-based; design: dose 10 mg/kg, route oral; conditions: in vivo, po; in short: as §2
Homo sapiens [8] = assay: AUC (0-120 hrs) in Ugandan children patient with uncomplicated malaria assessed as desethylamodiaquine level at 10 mg/kg, perorally qd on first 2 days and then 5 mg/kg, perorally on third day co-administered with artesunate at 4 mg/kg, perorally bid for 3 days; type: ADME, organism-based, Plasma; design: dose 10 mg/kg, time < 120 hr, route oral; conditions: in vivo, po
[9] = AUC (0-8 hrs) in Ugandan children patient with uncomplicated malaria at 10 mg/kg, perorally qd on first 2 days and then 5 mg/kg, perorally on third day co-administered with artesunate at 4 mg/kg, perorally bid for 3 days; type: ADME, organism-based; design: dose 10 mg/kg, time < 8 hr, route oral; conditions: human, plasma, po
[10] = Cmax in Ugandan children patient with uncomplicated malaria at 10 mg/kg, perorally qd on first 2 days and then 5 mg/kg, perorally on third day co-administered with artesunate at 4 mg/kg, perorally bid for 3 days; type: ADME, organism-based; design: dose 10 mg/kg, route oral; conditions: human, in vivo, po; in short: as §2
[11] = Half life in Ugandan children patient with uncomplicated malaria at 10 mg/kg, perorally qd on first 2 days and then 5 mg/kg, perorally on third day co-administered with artesunate at 4 mg/kg, perorally bid for 3 days; type: ADME, organism-based; conditions: human, in vivo, po; in short: as §2
[12] = AUC (0-infinity) in healthy human adult at 600 mg administered as single dose; type: ADME, organism-based; design: dose 600 mg, time infinity; conditions: plasma
Homo sapiens [13] = assay: Plasma concentration in Nigerian human adult malaria patient assessed as desethylamodiaquine level at 25 mg/kg measured on seventh day post dose; conditions: in vivo
Homo sapiens [14] = assay: AUC (0-infinity) in healthy human adult assessed as desethylamodiaquine level at 600 mg administered as single dose; type: ADME, organism-based, Plasma; design: dose 600 mg, time infinity; conditions: in vivo
[15] = AUC (0-infinity) in Ugandan children patient with uncomplicated malaria at 10 mg/kg, perorally qd on first 2 days and then 5 mg/kg, perorally on third day co-administered with artesunate at 4 mg/kg, perorally bid for 3 days; type: ADME, organism-based; design: dose 10 mg/kg, time infinity, route oral; conditions: human, plasma, po; in short: as §2
Homo sapiens [16] = assay: Half life in Ugandan children patient with uncomplicated malaria assessed as desethylamodiaquine level at 10 mg/kg, perorally qd on first 2 days and then 5 mg/kg, perorally on third day co-administered with artesunate at 4 mg/kg, perorallybid for 3 days; type: ADME, organism-based; conditions: in vivo, po; in short: as §2
Homo sapiens [17] = assay: Plasma concentration in Gabonian malarial children aged 6 months to 10 years assessed as desethylamodiaquine level at 30 mg/kg measured on third day post dose; conditions: in vivo
Homo sapiens [18] = assay: Cmax in Ugandan children patient with uncomplicated malaria assessed as dihydroartemisin administered twice daily for 3 days as 20/120 mg tablets containing artemether-lumefantrine combination; type: ADME, organism-based; design: dose 120 mg; conditions: in vivo, po, 72 h
In short: (§3)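 Children (5–13 y, n = 20) took AL twice daily for 3 days by weight band (20–24 kg, 2 tablets; 25–34 kg, 3; >34 kg, 4), each dose with 250 ml milk (3.3 g fat). Plasma was sampled 0–120 h after the morning last dose. AR and DHA were measured by LC-MS/MS; LR by HPLC-UV (LLOQ 25 ng/ml). Values below LLOQ were treated as missing.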

[19] = Cmax in Ugandan children patient with uncomplicated malaria administered twice daily for 3 days as 20/120 mg tablets containing artemether-lumefantrine combination; type: ADME, organism-based; design: dose 120 mg; conditions: human, in vivo, oral; in short: as §3
[20] = AUC (0-infinity) in Ugandan children patient with uncomplicated malaria administered twice daily for 3 days as 20/120 mg tablets containing artemether-lumefantrine combination; type: ADME, organism-based; design: dose 120 mg, time infinity; conditions: human, plasma, po; in short: as §3
Homo sapiens [21] = assay: Half life in Ugandan children patient with uncomplicated malaria assessed as dihydroartemisin administered twice daily for 3 days as 20/120 mg tablets containing artemether-lumefantrine combination; type: ADME, organism-based; conditions: in vivo, po, 72 h; in short: as §3
Homo sapiens [22] = assay: AUC (0-infinity) in Ugandan children patient with uncomplicated malaria assessed as dihydroartemisin administered twice daily for 3 days as 20/120 mg tablets containing artemether-lumefantrine combination; type: ADME, organism-based, Plasma; design: dose 120 mg, time infinity; conditions: in vivo, po, 72 h; in short: as §3
[23] = Half life in Ugandan children patient with uncomplicated malaria administered twice daily for 3 days as 20/120 mg tablets containing artemether-lumefantrine combination; type: ADME, organism-based; conditions: human, in vivo, po; in short: as §3

SMILES: C[C@H]1[C@H](OC(=O)CCC(=O)O)O[C@@H]2O[C@@]3(C)CC[C@H]4[C@H](C)CC[C@@H]1[C@@]24OO3 [ARTESUNATE]
- Cmax (Homo sapiens [1]): 473 ng/mL
- Cmax [2]: 51.3 ng/mL
- AUC (Homo sapiens [3]): 1404 ng·h/mL
- t1/2 (Homo sapiens [4]): 1.3 h
- AUC(0-inf) [5]: 113 ng·h/mL

SMILES: CCN(CC)Cc1cc(Nc2ccnc3cc(Cl)ccc23)ccc1O.Cl
- AUC (Homo sapiens [6]): 14770 ng·h/mL
- Cmax (Homo sapiens [7]): 235 ng/mL
- AUC (Homo sapiens [8]): 11242 ng·h/mL
- AUC at 8 h [9]: 28.9 ng·h/mL
- Cmax [10]: 5.2 ng/mL
- half-life [11]: 3.3 h
- AUC(0-inf) [12]: 154 ng·h/mL
- Concentration (Homo sapiens [13]): 62 ng/mL
- AUC (Homo sapiens [14]): 8437 ng·h/mL
- AUC(0-inf) [15]: 39.3 ng·h/mL
- t1/2 (Homo sapiens [16]): 60 h
- Concentration (Homo sapiens [17]): 149 ng/mL

SMILES: CO[C@H]1O[C@@H]2O[C@@]3(C)CC[C@H]4[C@H](C)CC[C@@H]([C@H]1C)[C@@]24OO3 [ARTEMETHER]
- Cmax (Homo sapiens [18]): 119 ng/mL
- Cmax [19]: 34 ng/mL
- AUC(0-inf) [20]: 168 ng·h/mL
- t1/2 (Homo sapiens [21]): 1.9 h
- AUC (Homo sapiens [22]): 382 ng·h/mL
- half-life [23]: 3.9 h

SMILES: CCCCN(CCCC)CC(O)c1cc(Cl)cc2c1-c1ccc(Cl)cc1/C2=C/c1ccc(Cl)cc1 (stereo unspecified) [LUMEFANTRINE]
- Cmax [19]: 6760 ng/mL
- AUC(0-inf) [20]: 210000 ng·h/mL
- half-life [23]: 32.7 h
